# B2AR ag: beta2AR agonists driving receptor internalization, primary screen, cell-based, FAP fluorogen, flow cytometry. 0.43% of 340,000 active. Beta-2 adrenergic receptor (Homo sapiens), P07550. response, % (no concentration beside the values). Am2.2-beta2AR cells. AID 504454, 2011;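 active = response above a set limit, near 3 SD of response in nonfluorescent compounds, cut at about 42% in these data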
# H9c2 protect: cardioprotection against H2O2-induced cell death, primary screen, uHTS, H9c2 cells, ATPLite luminescence; H9c2 cardiomyocytes, H2O2 injury protection, 2 h; protection from H2O2 cell death, % at 20 µM; 0.63% of 360,000 active; AID 588492, 2011;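 active = compounds giving at least 50% protection of heart cells from peroxide-induced death in the single-dose screen, raw or plate-pattern-corrected value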;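 note: 0% = DMSO wells with peroxide and 100% = DMSO wells without peroxide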
# PfGluPho inh: PfG6PD enzyme inhibitors, primary screen, biochemical, fluorescence intensity, uHTS; PfGluPho enzyme, NADPH resazurin-diaphorase fluorescence; inhibition, % at 20 µM; AID 504690, 2011; 0.78% of 350,000 active;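 active = inhibition reaching at least a set limit at 20 µM in the primary screen, cut at about 59% in these data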;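 note: 0% = DMSO wells with substrate and 100% = DMSO wells lacking glucose-6-phosphate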
# HKDC1 inh: HKDC1 hexokinase inhibitors, primary screen, biochemical, fluorescence, uHTS | recombinant HKDC1, G6PDH/diaphorase resazurin coupled fluorescence | AID 493160, 2011 | inhibition, % at 20 µM | 0.16% of 340,000 active | Q2TB90;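 active = inhibition above about 35% when tested at 20 µM, limit read from the data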;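 note: plate controls were DMSO wells with enzyme for no effect and DMSO wells lacking enzyme for full effect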
# Target sequence (Q2TB90 whole entry, looked up): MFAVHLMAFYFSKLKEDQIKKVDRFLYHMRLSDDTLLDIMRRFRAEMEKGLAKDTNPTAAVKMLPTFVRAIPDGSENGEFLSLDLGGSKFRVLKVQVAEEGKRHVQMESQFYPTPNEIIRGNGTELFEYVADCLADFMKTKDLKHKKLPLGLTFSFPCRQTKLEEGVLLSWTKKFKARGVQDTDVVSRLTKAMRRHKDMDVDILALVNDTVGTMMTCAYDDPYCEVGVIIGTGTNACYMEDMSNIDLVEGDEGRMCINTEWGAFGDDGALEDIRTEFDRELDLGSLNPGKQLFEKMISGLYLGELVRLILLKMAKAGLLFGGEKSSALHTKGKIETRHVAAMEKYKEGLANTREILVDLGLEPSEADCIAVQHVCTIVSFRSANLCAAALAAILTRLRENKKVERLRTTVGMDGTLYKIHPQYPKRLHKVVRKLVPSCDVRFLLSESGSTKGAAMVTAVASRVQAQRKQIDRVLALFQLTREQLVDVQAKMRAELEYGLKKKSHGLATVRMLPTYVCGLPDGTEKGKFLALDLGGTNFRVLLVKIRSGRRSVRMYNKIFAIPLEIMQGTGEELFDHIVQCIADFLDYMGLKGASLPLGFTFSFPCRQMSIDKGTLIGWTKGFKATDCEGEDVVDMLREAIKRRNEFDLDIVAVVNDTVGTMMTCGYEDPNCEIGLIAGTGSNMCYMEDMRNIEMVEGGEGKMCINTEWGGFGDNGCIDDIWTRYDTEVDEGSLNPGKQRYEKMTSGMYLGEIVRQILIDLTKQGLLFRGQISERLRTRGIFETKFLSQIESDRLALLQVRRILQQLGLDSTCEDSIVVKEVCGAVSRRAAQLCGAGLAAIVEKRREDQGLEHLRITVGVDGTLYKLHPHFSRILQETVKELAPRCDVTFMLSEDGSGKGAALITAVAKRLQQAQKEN
#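 Test system: recombinant HKDC1 (HK5) hexokinase enzyme, produced in-house; Amount: enzyme 5 µg/mL final; Buffer or medium: Tris pH 8.0 buffer with MgCl2, Tween-20, BSA, BME; Reagent: glucose and ATP substrates; Doses: 20 µM test compound, 1% DMSO; Incubation: 90 min reaction incubation at room temperature, dark; Detection: resorufin fluorescence at 613 nm.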
# UCH37 inh: inhibitors of human UCH37 deubiquitinase, primary screen, biochemical, Ub-AMC cleavage, fluorescence. 0.33% of 330,000 active. inhibition, % (test concentration not listed). purified proteasome/UCH37. AID 588478, 2011;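 active = mean inhibition over replicate wells above about 20%, limit read from the data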;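 note: 0% = compound-free wells with enzyme and 100% = wells lacking proteasome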
#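 Material: human UCH37 enzyme supplied as purified proteasome complex. Measure: % inhibition of Ub-AMC cleavage fluorescence. Medium: pH 7.4 Tris-HCl (50 mM) with ovalbumin, ATP-MgCl2, DTT. Times: 30 min preincubation with enzyme, 25 min cleavage at room temperature. Detection: AMC fluorescence intensity at 355/460 nm.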
# aDG glyco up: activators of alpha-DG glycosylation, primary screen, uHTS, Pro5-aDG cells, AlphaScreen | alpha-DG glycosylation AlphaScreen (IIH6); 0% Pro5, 100% B10-LARGE cell signal | activation, % at 10 µM | 0.22% of 360,000 active | AID 624168, 2012;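 active = activation of at least 8% versus controls, or a plate z-score of at least 8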;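 note: Pro5 are CHO cells carrying HIG-tagged alpha-DG that lacks glycosylation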
# The depositor's hits bear a star; i = inactive; . = no result given. A selection: hits, their analogues and other compounds. The true share with any hit is near 2.1%.
SMILES,B2AR ag,H9c2 protect,PfGluPho inh,HKDC1 inh,UCH37 inh,aDG glyco up
CN1CCN(Cc2c(O)ccc3cc(-c4ccccn4)c(=O)oc23)CC1,68.8*,16.0,-7.3,6.1,i,-0.4
C=CCn1cnc2c(c1=O)c1nc3ccccc3nc1n2/N=C/c1ccccn1,-0.3,97.8*,22.9,13.0,.,-0.2
CC(=O)c1cccc(S(=O)(=O)N2CCC(C(=O)O)CC2)c1,6.7,-5.1,-23.4,-4.0,1.7,0.6
COc1ccc(C(=O)Nc2cccc(/C(C)=N/NC(=O)c3ccc([N+](=O)[O-])c(C)c3)c2)cc1OC,15.2,94.8*,5.4,-5.8,.,-0.5
CCc1c(C)nc(Nc2nc(C)c3ccc(OC)cc3n2)[nH]c1=O,-17.4,66.2*,0.6,15.2,7.2,-0.2
C=C(C)C1CC=C(C)C(=NNC(=S)Nc2ccccc2)C1 (stereo not given),.,.,.,.,2.3,.
O=C(Nc1cccc(S(=O)(=O)Nc2ccccc2F)c1)c1ccco1,-6.9,3.7,7.2,-5.6,4.8,-0.1
COC(=O)c1cc(OC)c(OC)cc1NC(=O)c1ccc(OC)c(OC)c1,26.5,51.9*,10.1,1.3,-223.9,-0.4
CCCCCC(=O)NN=Cc1ccco1,.,.,.,.,-3.2,.
Cc1ccccc1C(=O)Nc1ccc(C(=O)NN=Cc2ccncc2)cc1,.,.,.,.,-0.2,.
Cc1ccc(-c2nnc3ccc(SCC(=O)N4CCCc5ccccc54)nn23)cc1,-1.0,105.1*,-6.7,0.7,1.7,-0.3
CC(=O)Nc1ccc(OCCC[n+]2ccccc2)cc1,3.5,2.0,-3.1,-8.3,1.9,0.7
O=C(CN1CCN(c2ccccc2F)CC1)c1ccc(O)c(O)c1,2.2,52.8*,-15.3,-3.7,7.0,0.3
O=C1N[C@H]2CC=C[C@H]2Nc2ccccc21,-2.8,50.9*,30.5,19.5,1.6,0.0
COc1ccc(/C=N/NC(=O)c2nc(-c3ccccc3)cc(-c3ccccc3)n2)cc1O,-29.8,50.9*,10.9,10.0,.,-0.5
NC(=NO)c1cccn1Cc1ccccc1[N+](=O)[O-],.,.,.,.,1.0,.
COc1ccc(NC(=O)CCCc2nc3ccccc3c(=O)[nH]2)cc1Cl,-5.5,57.4*,19.1,1.2,2.6,-0.4
COc1ccc(N(C(=O)c2cccc([N+](=O)[O-])c2)S(=O)(=O)c2cccs2)cc1,-1.0,50.8*,17.8,-0.3,3.4,-0.3
Cc1ccc(CN2CCN(N=Cc3ccco3)CC2)c(C)c1,.,.,.,.,4.4,.
CCCOc1ccc2[nH]c(C(=O)N/N=C/c3cc(OC)c(OC)c(OC)c3)cc2c1,2.0,59.4*,-4.0,-4.1,.,1.7
CCN1CCN(CCCNC(=O)c2ccc(/C=C3/Sc4ccccc4N(Cc4ccccc4F)C3=O)cc2)CC1,47.3*,-25.9,-12.1,-9.9,-9.3,0.9
S=c1[nH]nc(-c2cc(-c3ccccc3)n[nH]2)n1N=Cc1ccc(Cl)cc1,.,.,.,.,5.5,.
Oc1ccc(C=NNc2ccccc2)cc1,.,.,.,.,-0.8,.
N=c1c2c(-c3ccccc3)c(-c3ccccc3)oc2ncn1CCN1CCOCC1,-7.2,28.2,5.0,4.6,-3.1,0.6
CC(=NNS(=O)(=O)c1ccc(C)cc1)c1ccc(Br)s1,.,.,.,.,3.3,.
SMILES,B2AR ag,H9c2 protect,PfGluPho inh,HKDC1 inh,UCH37 inh,aDG glyco up
CCC(=O)Nc1ccc(C(C)=NNC(=O)c2ccc(OC)cc2)cc1,.,.,.,.,-0.6,.
CCOC(=O)c1ccc(Nc2cc(C)nc(N3CCOCC3)n2)cc1,15.6,12.7,20.6,1.7,-16.6,0.9
O=C(N/N=C/c1ccccc1O)c1ccncc1,-5.8,59.0*,-20.8,-33.4,.,0.9
COc1cc(/C=C2\C(=O)NN(c3ccccc3)C2=O)cc([N+](=O)[O-])c1O,2.0,-4.6,11.1,7.3,20.9*,0.0
COC(=O)c1cc(NC(=O)c2cc3ccccc3o2)cc(C(=O)OC)c1,2.9,89.2*,4.6,3.0,-1.2,-0.1
Cc1c(C)c2ccc(O)c(CN3CCN(C)CC3)c2oc1=O,-10.1,6.0,2.3,7.0,i,0.1
Cc1cccc(NC2=C/C(=N/S(=O)(=O)c3cccs3)c3ccccc3C2=O)c1,20.9,-18.0,62.0*,53.1*,.,0.6
Cc1ccc(C=NNC(=O)C(C)Oc2ccccc2[N+](=O)[O-])s1 (stereo not given),.,.,.,.,5.7,.
CSc1ccc(C=NNc2ccc(S(=O)(=O)Nc3ccccc3C(=O)O)cc2[N+](=O)[O-])cc1,-2.7,2.1,-15.0,10.7,22.4*,-0.2
Cc1cccc(-c2n[nH]c(=S)n2N=Cc2ccc(C)s2)c1,.,.,.,.,0.7,.
c1ccc(-c2sc3ccccc3c2-c2ccc(OCCN3CCCC3)cc2)cc1,67.9*,-10.3,-8.4,5.3,.,2.4
COc1ccc(C=NN2CCN(C)CC2)cc1OC,.,.,.,.,-0.7,.
COc1ccc(CCNC(=O)c2cc(C(=O)c3cc(C)ccc3O)cn(CCc3ccc(OC)cc3)c2=O)cc1,-3.3,65.1*,7.6,-5.9,3.7,-0.3
COc1ccc2nc(Nc3nc(CSc4nc5ccccc5[nH]4)cc(=O)[nH]3)nc(C)c2c1,-10.6,69.7*,-15.9,21.1,0.1,0.0
CCCCc1cc(=O)oc2c(CN3CCCC3)c(O)ccc12,-4.7,1.6,8.4,1.4,i,-0.1
COc1ccc2sc(-c3ccc(SC)cc3)c(-c3ccc(O)cc3)c2c1,53.0*,-11.3,1.9,-0.2,-10.3,0.6
O=C(/C(=C/c1ccc(Cl)cc1)c1nc2ccccc2[nH]1)c1cccs1,61.7*,-15.2,4.6,20.9,.,-0.2
CC(=NNC(=O)C12CCC(C)(C(=O)O1)C2(C)C)c1ccccc1O (stereo not given),.,.,.,.,2.5,.
CCOc1ccccc1-c1c2cc(O)c(=O)cc-2oc2cc(O)c(O)cc12,-246.9,60.1*,-14.6,18.3,16.4,0.0
Cc1cccc(N2CC(C(=O)NCCC3=CCCCC3)CC2=O)c1C (stereo not given),-1.4,-0.6,-9.4,-7.4,22.9*,-0.2
O=[N+]([O-])c1cc(Cl)cc(C=NNC(=S)Nc2cc(S(=O)(=O)N3CCOCC3)ccc2Cl)c1O,.,.,.,.,23.2*,.
COc1ccc(C2N(Cc3ccccc3)CC(=O)N2N=C(C)c2ccccc2)cc1 (stereo not given),.,.,.,.,1.5,.
C=CCn1c(C)cc(C2=NNC(=Nc3ccc(C)cc3)SC2)c1C,8.5,-6.6,22.5,-8.0,29.5*,-0.2

# Bioassay records deposited in PubChem BioAssay by several laboratories.
